Measured values taken from ChEMBL document CHEMBL3813625, “Discovery of a Novel, Orally Efficacious Liver X Receptor (LXR) β Agonist” (J Med Chem, 2016).

Key:
[1] = Half life in rat liver microsomes; format: ADME
[2] = Half life in mouse liver microsomes; format: ADME
[3] = Half life in human liver microsomes; format: ADME
[4] = Half life in cynomolgus monkey liver microsomes; format: ADME, Macaca fascicularis
[5] = target: T1, Nuclear receptor ROR-alpha (Homo sapiens, UniProt P35398); experiment: Inhibition of RORalpha receptor (unknown origin)
T1 sequence (P35398 whole entry): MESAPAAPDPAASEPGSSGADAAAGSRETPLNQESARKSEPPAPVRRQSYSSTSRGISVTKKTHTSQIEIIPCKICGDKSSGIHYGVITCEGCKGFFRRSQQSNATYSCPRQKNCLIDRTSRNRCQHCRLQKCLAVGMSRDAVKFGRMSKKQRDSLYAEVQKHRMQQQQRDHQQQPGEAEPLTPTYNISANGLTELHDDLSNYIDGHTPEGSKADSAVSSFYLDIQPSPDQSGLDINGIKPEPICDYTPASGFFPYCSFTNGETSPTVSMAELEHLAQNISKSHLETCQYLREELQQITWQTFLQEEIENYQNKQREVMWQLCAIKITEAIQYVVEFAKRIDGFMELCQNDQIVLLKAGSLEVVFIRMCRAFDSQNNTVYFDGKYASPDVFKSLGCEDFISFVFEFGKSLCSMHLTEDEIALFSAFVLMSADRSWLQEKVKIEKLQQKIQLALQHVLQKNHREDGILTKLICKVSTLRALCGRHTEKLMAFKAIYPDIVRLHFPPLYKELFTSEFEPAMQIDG

[6] = target: T2, Mineralocorticoid receptor (Homo sapiens, UniProt P08235); experiment: Inhibition of Mineralocorticoid receptor (unknown origin)
T2 sequence (P08235 whole entry): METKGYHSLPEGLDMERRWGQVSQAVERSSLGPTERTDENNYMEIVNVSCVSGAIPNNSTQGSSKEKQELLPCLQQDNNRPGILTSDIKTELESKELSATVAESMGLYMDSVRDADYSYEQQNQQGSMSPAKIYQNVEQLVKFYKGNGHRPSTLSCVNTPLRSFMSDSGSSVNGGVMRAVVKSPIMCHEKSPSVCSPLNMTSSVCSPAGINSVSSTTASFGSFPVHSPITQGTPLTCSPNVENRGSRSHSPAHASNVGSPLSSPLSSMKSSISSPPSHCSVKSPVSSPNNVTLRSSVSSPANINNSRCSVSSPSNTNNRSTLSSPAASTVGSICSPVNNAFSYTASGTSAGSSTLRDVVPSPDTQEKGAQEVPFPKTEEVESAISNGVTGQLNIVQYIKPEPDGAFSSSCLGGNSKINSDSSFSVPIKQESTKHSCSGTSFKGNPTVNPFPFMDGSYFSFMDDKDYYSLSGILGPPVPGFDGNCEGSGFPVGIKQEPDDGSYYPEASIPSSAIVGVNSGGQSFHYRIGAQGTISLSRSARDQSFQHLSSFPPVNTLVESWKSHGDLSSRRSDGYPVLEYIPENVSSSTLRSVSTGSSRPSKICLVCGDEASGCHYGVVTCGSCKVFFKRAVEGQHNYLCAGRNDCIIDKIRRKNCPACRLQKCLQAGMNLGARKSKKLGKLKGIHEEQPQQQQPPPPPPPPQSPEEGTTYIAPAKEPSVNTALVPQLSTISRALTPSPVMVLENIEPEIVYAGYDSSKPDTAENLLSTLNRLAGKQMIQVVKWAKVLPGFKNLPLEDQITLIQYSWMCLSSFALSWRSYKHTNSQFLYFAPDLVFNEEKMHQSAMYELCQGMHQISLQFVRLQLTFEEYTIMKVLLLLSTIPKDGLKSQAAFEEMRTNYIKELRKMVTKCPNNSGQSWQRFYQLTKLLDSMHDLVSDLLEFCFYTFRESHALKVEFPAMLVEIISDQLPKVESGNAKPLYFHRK

[7] = target: T3, Nuclear receptor subfamily 1 group I member 2 (Homo sapiens, UniProt O75469); experiment: Inhibition of PXR (unknown origin)
T3 sequence (O75469 whole entry): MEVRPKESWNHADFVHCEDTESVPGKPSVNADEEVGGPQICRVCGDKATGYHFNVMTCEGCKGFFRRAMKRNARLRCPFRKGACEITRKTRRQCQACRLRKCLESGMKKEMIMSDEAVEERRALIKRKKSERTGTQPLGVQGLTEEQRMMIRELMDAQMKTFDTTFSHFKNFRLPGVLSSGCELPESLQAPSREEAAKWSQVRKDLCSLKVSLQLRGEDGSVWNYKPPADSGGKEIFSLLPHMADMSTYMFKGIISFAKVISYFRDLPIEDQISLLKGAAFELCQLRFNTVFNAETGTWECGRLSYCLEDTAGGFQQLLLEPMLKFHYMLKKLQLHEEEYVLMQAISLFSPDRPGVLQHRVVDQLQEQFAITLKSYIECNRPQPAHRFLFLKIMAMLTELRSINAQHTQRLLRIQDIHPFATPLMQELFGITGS

Retinoid X receptor = target: T4, Retinoid X receptor (Homo sapiens, UniProt P28702+P48443+P19793); experiment: Inhibition of RXR (unknown origin); format: protein assay
T4 sequence (P28702 whole entry): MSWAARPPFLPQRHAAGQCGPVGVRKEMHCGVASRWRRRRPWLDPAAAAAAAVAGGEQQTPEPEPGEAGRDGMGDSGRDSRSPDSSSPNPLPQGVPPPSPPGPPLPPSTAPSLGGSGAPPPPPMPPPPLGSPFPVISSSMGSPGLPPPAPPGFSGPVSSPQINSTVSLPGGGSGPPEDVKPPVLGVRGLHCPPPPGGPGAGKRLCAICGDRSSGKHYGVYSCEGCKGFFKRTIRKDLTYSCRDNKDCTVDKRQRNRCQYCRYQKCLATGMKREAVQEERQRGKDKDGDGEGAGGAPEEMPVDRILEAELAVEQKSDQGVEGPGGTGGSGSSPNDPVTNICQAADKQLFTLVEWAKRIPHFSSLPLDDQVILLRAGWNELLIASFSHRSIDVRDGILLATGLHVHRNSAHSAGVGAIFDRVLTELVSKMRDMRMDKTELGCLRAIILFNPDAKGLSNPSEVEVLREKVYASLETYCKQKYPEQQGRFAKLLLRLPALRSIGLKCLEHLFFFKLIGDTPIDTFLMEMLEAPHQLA
T4 sequence (P48443 whole entry): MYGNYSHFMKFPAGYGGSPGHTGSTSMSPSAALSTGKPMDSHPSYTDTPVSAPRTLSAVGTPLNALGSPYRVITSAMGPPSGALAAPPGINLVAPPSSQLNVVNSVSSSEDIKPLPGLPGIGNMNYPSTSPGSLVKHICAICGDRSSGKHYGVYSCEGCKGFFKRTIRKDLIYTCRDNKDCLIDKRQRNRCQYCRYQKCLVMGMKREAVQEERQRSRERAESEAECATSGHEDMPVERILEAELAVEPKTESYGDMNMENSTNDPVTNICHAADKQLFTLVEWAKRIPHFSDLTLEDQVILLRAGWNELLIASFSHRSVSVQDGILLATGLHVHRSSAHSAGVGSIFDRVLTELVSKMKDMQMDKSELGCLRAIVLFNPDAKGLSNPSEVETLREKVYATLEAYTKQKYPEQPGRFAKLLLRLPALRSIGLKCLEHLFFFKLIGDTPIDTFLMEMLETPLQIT
T4 sequence (P19793 whole entry): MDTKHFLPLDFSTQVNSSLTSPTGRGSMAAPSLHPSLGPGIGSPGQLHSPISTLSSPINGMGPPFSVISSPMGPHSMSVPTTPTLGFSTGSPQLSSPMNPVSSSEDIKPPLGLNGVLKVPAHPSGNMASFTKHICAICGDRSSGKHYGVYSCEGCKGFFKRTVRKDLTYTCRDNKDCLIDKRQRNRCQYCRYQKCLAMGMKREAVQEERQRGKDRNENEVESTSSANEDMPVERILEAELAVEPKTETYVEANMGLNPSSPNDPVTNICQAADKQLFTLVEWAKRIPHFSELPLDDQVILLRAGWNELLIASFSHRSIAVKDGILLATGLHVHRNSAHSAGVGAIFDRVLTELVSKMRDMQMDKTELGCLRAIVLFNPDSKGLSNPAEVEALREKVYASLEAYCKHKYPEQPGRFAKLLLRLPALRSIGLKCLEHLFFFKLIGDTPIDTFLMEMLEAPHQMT

[8] = target: T5, Oxysterols receptor LXR-beta (Homo sapiens, UniProt P55055); experiment: Agonist activity at human LXRbeta ligand binding domain(155 to 460 residues) transfected in HEK293 cells after 16 hrs by Gal4-luciferase reporter gene assay; format: cell-based
T5 sequence (P55055 whole entry): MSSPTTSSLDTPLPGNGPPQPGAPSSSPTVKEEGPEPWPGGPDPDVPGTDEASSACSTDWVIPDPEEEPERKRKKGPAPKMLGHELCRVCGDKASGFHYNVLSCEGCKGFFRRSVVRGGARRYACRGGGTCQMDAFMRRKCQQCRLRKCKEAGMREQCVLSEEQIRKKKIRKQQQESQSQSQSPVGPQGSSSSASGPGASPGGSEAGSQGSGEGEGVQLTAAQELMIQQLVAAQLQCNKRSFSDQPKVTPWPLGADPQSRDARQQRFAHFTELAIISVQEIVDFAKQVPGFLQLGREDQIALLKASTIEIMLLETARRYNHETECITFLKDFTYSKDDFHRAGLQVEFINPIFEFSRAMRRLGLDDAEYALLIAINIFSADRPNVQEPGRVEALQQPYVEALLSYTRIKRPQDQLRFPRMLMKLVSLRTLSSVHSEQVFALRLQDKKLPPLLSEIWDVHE

[9] = target: T6, Oxysterols receptor LXR-alpha (Homo sapiens, UniProt Q13133); experiment: Agonist activity at human LXRalpha ligand binding domain(167 to 447 residues) transfected in HEK293 cells after 16 hrs by Gal4-luciferase reporter gene assay; format: cell-based
T6 sequence (Q13133 whole entry): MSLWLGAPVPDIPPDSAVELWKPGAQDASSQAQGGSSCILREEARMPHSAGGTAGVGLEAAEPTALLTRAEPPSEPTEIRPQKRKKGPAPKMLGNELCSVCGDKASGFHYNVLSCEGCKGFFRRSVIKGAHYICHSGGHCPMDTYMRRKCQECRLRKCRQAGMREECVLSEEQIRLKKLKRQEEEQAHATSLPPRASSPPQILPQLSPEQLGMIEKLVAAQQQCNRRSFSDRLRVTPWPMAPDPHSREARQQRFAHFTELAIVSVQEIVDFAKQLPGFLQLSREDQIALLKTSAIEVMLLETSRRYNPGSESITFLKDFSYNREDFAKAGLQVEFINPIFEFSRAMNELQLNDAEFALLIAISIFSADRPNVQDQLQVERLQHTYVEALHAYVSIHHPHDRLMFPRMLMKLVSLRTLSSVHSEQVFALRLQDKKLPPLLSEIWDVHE

[10] = target: T5, Oxysterols receptor LXR-beta; experiment: Binding to human LXRbeta
[11] = target: T6, Oxysterols receptor LXR-alpha; experiment: Agonist activity at human LXRalpha by Gal4 assay
How it was run: (§1)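 Cells were co-transfected with pG5-luc reporter and a Gal4 fusion of the ligand-binding domain (pGal4-LXRα LBD for α, pGal4-LXRβ LBD for β). Twenty hours after transfection, cells were treated with compound for 16 h. Agonist activity was read as luciferase signal and EC50 derived. Values are the average of at least two independent determinations.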

[12] = target: T6, Oxysterols receptor LXR-alpha; experiment: Binding affinity to human LXRalpha
[13] = target: T5, Oxysterols receptor LXR-beta; experiment: Agonist activity at human LXRbeta by Gal4 assay; how it was run: as §1
[14] = target: T6, Oxysterols receptor LXR-alpha; experiment: Agonist activity at human LXRalpha coexpressed in African green monkey CV1 cells by Gal4 responsive reporter gene assay; format: cell-based, CV-1
[15] = target: T5, Oxysterols receptor LXR-beta; experiment: Agonist activity at human LXRbeta coexpressed in African green monkey CV1 cells by Gal4 responsive reporter gene assay; format: cell-based, CV-1

Structure (SMILES) | half-life [1] [min] | half-life [2] [min] | half-life [3] [min] | other results
CC(C)[C@H]1CN(c2ccc(CO)c(S(C)(=O)=O)c2)CCN1c1ncc(CO)c(C(F)(F)F)n1 | 25 |  |  | 
CC(C)[C@@H]1CN(c2ccc(F)c(S(C)(=O)=O)c2)CCN1c1nccc(C(F)(F)F)n1 | 5 | 11 |  | 
CC(C)[C@@H]1CN(c2ccc(CO)c(S(C)(=O)=O)c2)CCN1c1ncc(CO)c(C(F)(F)F)n1 | 70 | 40 | 43 | half-life [4]: 10 min; IC50 [5]: > 10 µM; IC50 [6]: > 10 µM; IC50 [7]: > 10 µM; IC50 (Retinoid X receptor): > 10 µM
CC(C)[C@@H]1CN(c2ccc(F)c(S(C)(=O)=O)c2)CCN1c1ncc(C(C)(C)O)c(C(F)(F)F)n1 | 51 | 72 | 56 | 
CC(C)[C@@H]1CN(c2ccc(F)c(S(C)(=O)=O)c2)CCN1c1ncc(Cl)c(C(F)(F)F)n1 | 42 |  | 19 | 
CC(C)[C@@H]1CN(c2ccc(F)c(S(C)(=O)=O)c2)CCN1c1ncc(CO)c(C(F)(F)F)n1 | 36 | 38 | 22 | 
CC(C)[C@@H]1CN(c2cccc(S(C)(=O)=O)c2)CCN1c1nccc(C(F)(F)F)n1 | 11 | 8 |  | 
FC(F)(F)c1ccc(CN2CCN(c3ccccc3)CC2c2ccccc2)cn1 (stereo unspecified) |  |  |  | EC50 [8]: > 20 µM; EC50 [9]: > 20 µM
O=C(O)Cc1cccc(OCCCN(Cc2cccc(C(F)(F)F)c2Cl)CC(c2ccccc2)c2ccccc2)c1 |  |  |  | EC50 [10]: 0.005 µM; EC50 [11]: 1.13 µM; EC50 [12]: 0.022 µM; EC50 [13]: 0.39 µM
C[C@H](CC[C@@H]1OC1(C)C)[C@H]1CC[C@H]2[C@@H]3CC=C4C[C@@H](O)CC[C@]4(C)[C@H]3CC[C@]12C [24(S),25-EPOXYCHOLESTEROL] |  |  |  | EC50 [10]: > 20 µM; EC50 [14]: 0.117 µM; EC50 [15]: 0.168 µM; EC50 [12]: > 20 µM
